The structures appear in SMILES notation.

A word on the half-life: it is the time needed for the level to fall by half in the phase considered. What is called inhibition is how much of the control response was suppressed. High values mean a response far below the control, low ones a response near the control. What is called Km is the concentration of substrate that gives half-maximal velocity. Broadly, the Vmax is the top rate of the reaction or transport when substrate is in excess.

For data set [1], the target named is Large neutral amino acids transporter small subunit 1 (Rattus norvegicus) (UniProt Q63016). As to the kind of experiment: Binding affinity at LAT1 in rat brain assessed Inhibition of [14C]L-leucine PA uptake at 70 uM. It is filed as tissue-based. Summed up:
(§1)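 In situ rat brain perfusion with pH 7.4 bicarbonate-buffered saline (37 °C, 95% O2/5% CO2). [14C]L-leucine 0.2 µCi/mL perfused 30 s alone (100% PA product) or co-perfused with 70 µM prodrug. PA product derived from brain radioactivity measured by liquid scintillation counting; [14C]sucrose (0.2 µCi/mL) used as vascular marker. Inhibition relative to control PA; n=3–5.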

Data set [2] in a line: Stability in rat liver assessed as half life of hydrolysis. It is filed as ADME, tissue-based. In outline:
(§2)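 Enzymatic hydrolysis at 37 °C in rat serum diluted to 80%, brain homogenate diluted to 20%, or liver homogenate diluted to 50% (v/v) with 0.16 M phosphate buffer pH 7.4. Aliquots taken into acetonitrile to precipitate protein, then analysed by HPLC. Pseudo-first-order half-lives; n=3.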

Data set [3] is described as follows: Stability in rat brain assessed as half life of hydrolysis. It is filed as ADME, tissue-based. Summed up:
as §2

The test system of data set [4] is Brain. The data set can be described thus: Drug uptake in rat brain at 64 uM by perfusion technique. It counts as ADME, tissue-based. Particulars: in vivo. Summed up: (§3)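 Rat brain perfused in situ for 60 s at 37 °C with 64 µM prodrug, alone or with 2 mM BCH added to the medium. Vasculature washed 30 s with cold prodrug-free medium. Brain uptake in pmol/mg/min quantified by HPLC after extraction; n=3; two-tailed independent t test.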

The target in data set [5] is Large neutral amino acids transporter small subunit 1 (Rattus norvegicus) (UniProt Q63016). As to the kind of experiment: Inhibition of [14C]L-leucine uptake at LAT1 in rat brain at 70 uM by perfusion technique. It counts as tissue-based. Summed up: as §1
The nature of data set [6]: Stability in rat serum assessed as half life of hydrolysis. It is filed as ADME, cell-free. In outline: as §2
A short description of data set [7]: (§4) Drug uptake in rat brain after 60 secs perfusion. It is filed as ADME, tissue-based. The conditions noted are these: brain, other: perfusion. Summed up: (§5)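 In situ rat brain perfusion, 60 s at 37 °C, with seven prodrug concentrations from 0 to 138 µM in bicarbonate-buffered saline pH 7.4. Vasculature then washed 30 s with cold (5 °C) prodrug-free medium. Brain hemisphere homogenised, acidified, ethyl acetate-extracted and analysed by HPLC. Km and Vmax from nonlinear Michaelis–Menten fit; mean ± SD, n=3.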

For data set [8], the system named is Brain. Described as §4. It counts as ADME, tissue-based. The conditions noted are these: in vivo, 1 min. Summed up:
as §5

Data set [9] in a line: Stability in aqueous buffer at pH 7.4. It counts as physicochemical. Summed up:
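Chemical hydrolysis in 0.16 M phosphate buffer pH 7.4 (ionic strength 0.5) at 37 °C in a thermostatted water bath. Disappearance followed by HPLC; pseudo-first-order half-life; n=2.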

Data set [10] concerns Brain. The data set can be described thus: Drug uptake in rat brain at 64 uM in presence of 2-aminobicyclo(2,2,1)heptane-2-carboxylic acid by perfusion technique. The conditions noted are these: in vivo. It counts as ADME, tissue-based. Summed up: as §3

Chain of Large neutral amino acids transporter small subunit 1 (Rattus norvegicus) (Q63016 whole entry, looked up, the tested form may be a part): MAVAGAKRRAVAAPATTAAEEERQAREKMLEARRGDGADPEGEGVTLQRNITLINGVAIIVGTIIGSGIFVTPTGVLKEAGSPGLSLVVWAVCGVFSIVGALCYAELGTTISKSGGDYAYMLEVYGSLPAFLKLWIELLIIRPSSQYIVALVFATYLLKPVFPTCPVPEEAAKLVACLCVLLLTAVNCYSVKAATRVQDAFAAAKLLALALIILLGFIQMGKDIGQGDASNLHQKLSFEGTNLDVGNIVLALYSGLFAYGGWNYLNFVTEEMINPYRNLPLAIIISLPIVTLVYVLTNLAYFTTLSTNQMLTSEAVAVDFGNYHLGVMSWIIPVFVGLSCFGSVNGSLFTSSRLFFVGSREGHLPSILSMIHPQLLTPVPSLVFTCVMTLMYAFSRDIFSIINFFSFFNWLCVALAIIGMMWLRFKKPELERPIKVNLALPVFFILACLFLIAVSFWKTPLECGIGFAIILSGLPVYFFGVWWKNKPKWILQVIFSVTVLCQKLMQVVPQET

The compound `CC(C)C[C@H](N)C(=O)OCCOC(=O)C(C)c1cccc(C(=O)c2ccccc2)c1` (stereo partly drawn) registered an Activity in data set [1] of 0.0212 mL/s/g.
With `CC(C)CC(NC(=O)C(C)c1cccc(C(=O)c2ccccc2)c1)C(=O)O` (stereo not drawn), the Activity in data set [1] stood at 0.0266 mL/s/g.
The same measure, in the same setting: the value for `CC(C(=O)NC(Cc1ccccc1)C(=O)O)c1cccc(C(=O)c2ccccc2)c1` (stereo not drawn) was 0.0191 mL/s/g.
As to `CC(C(=O)Oc1ccc(C[C@H](N)C(=O)O)cc1)c1cccc(C(=O)c2ccccc2)c1.Cl` (stereo partly drawn), the half-life in data set [2] is 2.8 min; in data set [3] it was 4.4 min; in [6] it was 10.2 min; in data set [9], 1350 min. The figures for the Drug uptake in data set [4] and in [10] were 0.846 pmol/min/mg and 0.362 pmol/min/mg, respectively. Also, the inhibition in data set [5] amounted to 98.5%. Further, the Km at 1 min in data set [7] stood at 22.5 µM. The Vmax in data set [8] came out at 1.41 pmol/min/mg.
For `CC(C(=O)OCCOC(=O)[C@@H](N)Cc1ccccc1)c1cccc(C(=O)c2ccccc2)c1` (stereo partly drawn), the Activity in data set [1] is 0.0282 mL/s/g.
